Assay results gathered from unrelated publications.
Lines come from different studies, so protocols differ.
Target: Voltage-gated inwardly rectifying potassium channel KCNH2 (KCNH2, Homo sapiens, UniProt Q12809)

SMILES	read-out	mode	technique	cell line	pH	IC50 [µM]
CC(C)(C)c1sc2ncnc(Oc3c(F)cccc3OC(F)(F)F)c2c1-c1ccc(Cl)cc1	ion current	inhibitor	patch clamp			~28
Cc1ccc(OCC(=O)N[C@@H](Cc2c[nH]c3ccccc23)C(=O)OC(C)C)cc1	ion current	inhibitor	patch clamp	HEK293		> 50
N=C(CC(O)c1cc2c(F)cc(F)cc2c2cc(C(F)(F)F)ccc12)Nc1ccc(Br)cc1 (centres unmarked)	ligand displacement		FP			1.95
C=CCn1c(=O)c2cnc(Nc3ccc(N4CCN(C)CC4)cc3)nc2n1-c1ccc2c(n1)[C@@](O)(CC)CC2	ion current	inhibitor				> 30
Cc1ccc2c(c1)C(=O)[C@]1(O)CCN(c3ccc4nc(C)ccc4c3)C1=N2	ion current	inhibitor				5.4
CCOC(=O)C1=C(CN2CCC[C@@H]2C(=O)Nc2ccc(B(O)O)cc2)NC(c2nccs2)=N[C@H]1c1ccc(F)cc1Br	ion current	inhibitor	patch clamp	HEK293	pH 7.4	6.54
FC(F)(F)CN1CC(n2cc(Oc3ccn4nc(Cl)cc4n3)cn2)C1	ion current	inhibitor	patch clamp			> 30
NC/C(=C\F)COc1cccc(Cn2c(=S)[nH]c(=O)c3[nH]cnc32)c1	ion current	inhibitor				> 100
